Published values gathered from unrelated publications.
Read-out: microbial growth

SMILES | organism | technique | strain | time | MIC
Cc1ccc2nc(-c3cccc(O)c3)[nH]c2c1 | Aspergillus niger | – | ATCC16404 | – | 128 µg/mL
CCCCCCCCCCCN1CCN(CC(O)(Cn2cncn2)c2ccc(F)cc2F)CC1 (stereo not shown) | Lodderomyces parapsilosis | broth dilution | ATCC22019 | 48 h | 0.24 µg/mL
Cc1ccc2nc(-c3ccccc3O)[nH]c2c1 | Aspergillus niger | – | ATCC16404 | – | 512 µg/mL
CCc1cc(Nc2cc(=O)n(CCCCO)c(=O)[nH]2)ccc1C | Bacteroides fragilis | agar dilution | – | 48 h | > 32 µg/mL
Cc1ccc(C)n1-c1ccc(-c2nnc(-c3ccccc3[N+](=O)[O-])[nH]2)cc1 | Aspergillus niger | broth dilution | ATCC6275 | – | 31.2 µg/mL
CCCCCCCCN1CCN(CC(O)(Cn2cncn2)c2ccc(F)cc2F)CC1 (stereo not shown) | Lodderomyces parapsilosis | broth dilution | ATCC22019 | 48 h | 0.03 µg/mL
Cc1ncc([N+](=O)[O-])n1CCO | Bacteroides fragilis | agar dilution | – | 48 h | 1 µg/mL
O=C1NN=C(N=Cc2ccc(O)c(O)c2)C1=NNn1c(-c2ccccc2)nc2ccccc2c1=O | Aspergillus niger | broth dilution | – | – | 107 µM
O=[N+]([O-])c1ccc(-c2nc3ccccc3n2Cc2ccccc2)cc1 | Aspergillus niger | – | ATCC16404 | – | 64 µg/mL
CC1=NN(CNc2ccccc2[N+](=O)[O-])C(=O)C1=NNn1c(-c2ccccc2)nc2ccccc2c1=O | Aspergillus niger | broth dilution | – | – | 50.4 µM
CC[C@H](C)C[C@H](C)CCCCCCCCC(=O)N[C@H]1C[C@@H](O)[C@@H](NCCN)NC(=O)[C@@H]2[C@@H](O)CCN2C(=O)[C@H]([C@H](O)CCN)NC(=O)[C@H]([C@H](O)[C@@H](O)c2ccc(O)cc2)NC(=O)[C@@H]2C[C@@H](O)CN2C(=O)[C@H]([C@@H](C)O)NC1=O | Lodderomyces parapsilosis | broth dilution | ATCC22019 | 48 h | 1.95 µg/mL
Cc1ccc2nc(-c3ccc([N+](=O)[O-])cc3)n(Cc3ccc(Cl)cc3)c2c1 | Aspergillus niger | – | ATCC16404 | – | 64 µg/mL
O=C(c1cc(O)c(O)c(O)c1)c1cc2ccccc2o1 | Lodderomyces parapsilosis | broth dilution | – | – | 16 µg/mL
CCOCCn1cnc2nc(NCc3ccc(Cl)c(Cl)c3)[nH]c(=O)c21 | Bacteroides fragilis | agar dilution | – | 48 h | > 32 µg/mL
CC[C@@H]([C@H](C)O)n1ncn(-c2ccc(N3CCN(c4ccc(OC[C@@H]5CO[C@@](Cn6cncn6)(c6ccc(F)cc6F)C5)cc4)CC3)cc2)c1=O | Aspergillus brasiliensis | – | ATCC16404 | 72 h | < 0.3 µM
Cc1ccc(C)n1-c1ccc(C(=O)NNC=O)cc1 | Aspergillus niger | broth dilution | ATCC6275 | – | 250 µg/mL
C=CCn1c(-c2ccc(Cl)cc2)nc2ccccc21 | Aspergillus niger | – | ATCC16404 | – | 512 µg/mL
CCCCCCCCCCCN1CCNCC1 | Lodderomyces parapsilosis | broth dilution | ATCC22019 | 48 h | 7.8 µg/mL
Cc1ccc(C)n1-c1ccc(-c2nnc(-c3cccc([N+](=O)[O-])c3)[nH]2)cc1 | Aspergillus niger | broth dilution | ATCC6275 | – | 31.2 µg/mL
CCCCCCCCCCCCCCN1CCNCC1 | Lodderomyces parapsilosis | – | ATCC22019 | – | 0.975 µg/mL
Cc1cc(C)n(C(=O)c2ccc(-n3c(C)ccc3C)cc2)n1 | Aspergillus niger | broth dilution | ATCC6275 | – | > 500 µg/mL
C=CCn1c(-c2ccc(OC)c(OC)c2)nc2ccccc21 | Aspergillus niger | – | ATCC16404 | – | 512 µg/mL
CCCCCCCCCCCCCCN1CCOCC1 | Lodderomyces parapsilosis | broth dilution | ATCC22019 | 48 h | > 31.3 µg/mL
Clc1ccccc1-c1nc2ccccc2[nH]1 | Aspergillus niger | – | ATCC16404 | – | 512 µg/mL
CCCCCCCCCCCCN1CCNCC1 | Lodderomyces parapsilosis | broth dilution | ATCC22019 | 48 h | 1.95 µg/mL
